Test results: ChEMBL document CHEMBL3259723, “Membrane active vancomycin analogues: a strategy to combat bacterial resistance” (J Med Chem, 2014)
Calls of active or inactive are those of the source. No cut-off for these calls is given here.

Tests used:
[1] = tested on: Enterococcus faecium; test: Antibacterial activity against vancomycin-sensitive Enterococcus faecium ATCC 19634 assessed as growth inhibition by broth microdilution method; format: functional
Outline: (§1)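 Broth microdilution per CLSI; compounds serially diluted in autoclaved water. Bacteria grown 6 h in suitable media, diluted to 10⁵ CFU/mL; compound added to bacterial suspension, incubated at 37 °C, OD600 read. Triplicate wells, experiment done at least twice; mean OD versus concentration sigmoidally fitted, MIC taken where OD equals no-bacteria control.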

[2] = tested on: Enterococcus faecium; test: Antibacterial activity against vancomycin-resistant VanA phenotype of Enterococcus faecium ATCC 51559 assessed as growth inhibition by broth microdilution method; format: functional
Outline: (§2)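 Broth microdilution per CLSI; compounds serially diluted in sterile water, added to bacteria at 10^5 CFU/mL (diluted from 6 h cultures). Incubated at 37 °C, OD600 read. Triplicate wells, experiment done at least twice. Mean OD plotted against concentration and fitted sigmoidally; MIC taken where OD matches the no-bacteria control.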

[3] = tested on: Staphylococcus aureus; test: Antibacterial activity against methicillin-resistant Staphylococcus aureus ATCC 33591 assessed as growth inhibition by broth microdilution method; format: functional; outline: as §2
[4] = tested on: Staphylococcus aureus; test: Antibacterial activity against methicillin-sensitive Staphylococcus aureus MTCC 737 assessed as growth inhibition by broth microdilution method; format: functional; outline: as §1
[5] = tested on: Staphylococcus aureus; test: Antibacterial activity against methicillin-resistant Staphylococcus aureus ATCC 33591 assessed as leakage of intracellular potassium ion at 10 uM measured for 10 mins by PBFI-AM dye-based spectrofluorometric analysis relative to control; format: functional
Outline: (§3)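 Mid-log (6 h) cells washed twice and resuspended in 10 mM HEPES pH 7.2 with 0.5% glucose. Signal stabilized 60 s at RT, then 1 μM PBFI-AM added and a 2 min baseline recorded before compound.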

[6] = tested on: Enterococcus faecium; test: Antibacterial activity against vancomycin-resistant VanA phenotype of Enterococcus faecium ATCC 51559 assessed as induction of cytoplasmic membrane permeabilization at 10 uM measured for 10 mins by propidium iodide uptake assay; format: functional, organism-based
Outline: (§4)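 Mid-log (6 h) cells harvested at 4 °C, washed and resuspended in PBS pH 7.2. Compound added to cells with 10 μM propidium iodide. Fluorescence (ex 535/em 617 nm) monitored 10 min at RT; the rise in PI fluorescence taken as inner membrane permeabilization.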

[7] = tested on: Staphylococcus aureus; test: Antibacterial activity against methicillin-resistant Staphylococcus aureus ATCC 33591 assessed as induction of cytoplasmic membrane permeabilization measured within 5 mins by propidium iodide uptake assay; format: functional, organism-based; outline: as §4
[8] = tested on: Staphylococcus aureus; test: Antibacterial activity against vancomycin-intermediate-resistant Staphylococcus aureus assessed as growth inhibition by broth microdilution method; format: functional; outline: as §2
[9] = tested on: Enterococcus faecium; test: Antibacterial activity against vancomycin-resistant VanA phenotype of Enterococcus faecium ATCC 51559 assessed as induction of membrane depolarization measured at < 3 mins by DiSC3(5) dye-based spectrofluorometric analysis; format: functional, organism-based
Outline: (§5)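 Membrane potential assay with DiSC3(5): dye added to cells until maximal uptake, seen as a fluorescence minimum (about 10 min). Compounds then added and depolarization followed as the fluorescence increase over a further 10 min.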

[10] = tested on: Staphylococcus aureus; test: Antibacterial activity against methicillin-resistant Staphylococcus aureus ATCC 33591 assessed as induction of membrane depolarization measured at < 3 mins by DiSC3(5) dye-based spectrofluorometric analysis; format: functional, organism-based; outline: as §5
[11] = tested on: Enterococcus faecium; test: Antibacterial activity against vancomycin-resistant VanA phenotype of Enterococcus faecium ATCC 51559 assessed as leakage of intracellular potassium ion at 10 uM measured for 10 mins by PBFI-AM dye-based spectrofluorometric analysis; format: functional, organism-based; outline: as §3
[12] = tested on: Enterococcus faecium; test: Antibacterial activity against vancomycin-resistant VanA phenotype of Enterococcus faecium ATCC 51559 assessed as induction of membrane depolarization at 10 uM measured for 10 mins by DiSC3(5) dye-based spectrofluorometric analysis; format: functional, organism-based; outline: as §5
[13] = tested on: Staphylococcus aureus; test: Antibacterial activity against methicillin-resistant Staphylococcus aureus ATCC 33591 assessed as induction of cytoplasmic membrane permeabilization at 10 uM measured for 10 mins by propidium iodide uptake assay; format: functional, organism-based; outline: as §4
[14] = tested on: Staphylococcus aureus; test: Antibacterial activity against methicillin-resistant Staphylococcus aureus ATCC 33591 assessed as induction of membrane depolarization at 10 uM measured for 10 mins by DiSC3(5) dye-based spectrofluorometric analysis; format: functional, organism-based; outline: as §5

Compound | MIC90 [1] | MIC90 [2] | MIC90 [3] | MIC90 [4] | Activity [5] | Activity [6] | MIC [2] | Activity [7] | MIC [8] | MIC [4] | Activity [9] | Activity [10] | Activity [11] | MIC [1] | MIC [3] | Activity [12] | Activity [13] | Activity [14]
CN[C@H]1C(=O)N[C@@H]2Cc3ccc(cc3)Oc3cc4cc(c3O[C@@H]3O[C@H](C(=O)O)[C@@H](O)[C@H](O)[C@H]3NC(=O)CCCCCCCCC(C)C)Oc3ccc(cc3Cl)[C@@H](O)[C@@H]3NC(=O)[C@H](NC(=O)[C@@H]4NC(=O)[C@@H](NC2=O)c2cc(cc(O)c2Cl)Oc2cc1ccc2O)c1ccc(O)c(c1)-c1c(O[C@H]2O[C@H](CO)[C@@H](O)[C@H](O)[C@@H]2O)cc(O)cc1[C@@H](C(=O)NCCCN(C)C)NC3=O [DALBAVANCIN] | 0.08 µM | > 18 µM | 0.04 µM | 0.04 µM |  |  |  |  |  |  |  |  |  |  |  |  |  | 
CCCCCCCCCCCCCCCCCC[N+](C)(C)CCCNC(=O)[C@H]1NC(=O)[C@H]2NC(=O)[C@H](NC(=O)[C@@H]3NC(=O)[C@H](CC(N)=O)NC(=O)[C@H](NC(=O)[C@@H](CC(C)C)NC)[C@H](O)c4ccc(c(Cl)c4)Oc4cc3cc(c4O[C@@H]3O[C@H](CO)[C@@H](O)[C@H](O)[C@H]3O[C@H]3C[C@](C)(N)[C@H](O)[C@H](C)O3)Oc3ccc(cc3Cl)[C@H]2O)c2ccc(O)c(c2)-c2c(O)cc(O)cc21.O=C([O-])C(F)(F)F |  |  |  |  | 99% | Active | 1.9 µM | Dose-dependent effect | 0.92 µM | 5.03 µM | Dose-dependent effect | Dose-dependent effect | Active |  |  |  |  | 
CC[N+](C)(C)CCCNC(=O)[C@H]1NC(=O)[C@H]2NC(=O)[C@H](NC(=O)[C@@H]3NC(=O)[C@H](CC(N)=O)NC(=O)[C@H](NC(=O)[C@@H](CC(C)C)NC)[C@H](O)c4ccc(c(Cl)c4)Oc4cc3cc(c4O[C@@H]3O[C@H](CO)[C@@H](O)[C@H](O)[C@H]3O[C@H]3C[C@](C)(N)[C@H](O)[C@H](C)O3)Oc3ccc(cc3Cl)[C@H]2O)c2ccc(O)c(c2)-c2c(O)cc(O)cc21 |  |  |  |  |  | inactive | > 100 µM |  | 1.3 µM | 0.39 µM |  |  | inactive | 0.45 µM | 2.42 µM | inactive | inactive | inactive
CN[C@H](CC(C)C)C(=O)N[C@H]1C(=O)N[C@@H](CC(N)=O)C(=O)N[C@H]2C(=O)N[C@H]3C(=O)N[C@H](C(=O)N[C@H](C(=O)NCCCN(C)C)c4cc(O)cc(O)c4-c4cc3ccc4O)[C@H](O)c3ccc(c(Cl)c3)Oc3cc2cc(c3O[C@@H]2O[C@H](CO)[C@@H](O)[C@H](O)[C@H]2O[C@H]2C[C@](C)(N)[C@H](O)[C@H](C)O2)Oc2ccc(cc2Cl)[C@H]1O |  |  |  |  |  | inactive | > 100 µM |  | 1.47 µM | 0.62 µM |  |  | inactive | 0.63 µM | 0.61 µM | inactive | inactive | inactive
CCCCCCCCCCNCCN[C@@]1(C)C[C@H](O[C@H]2[C@H](Oc3c4cc5cc3Oc3ccc(cc3Cl)[C@@H](O)[C@@H](NC(=O)[C@@H](CC(C)C)NC)C(=O)N[C@@H](CC(N)=O)C(=O)N[C@H]5C(=O)N[C@H]3C(=O)N[C@H](C(=O)N[C@H](C(=O)O)c5cc(O)c(CNCP(=O)(O)O)c(O)c5-c5cc3ccc5O)[C@H](O)c3ccc(c(Cl)c3)O4)O[C@H](CO)[C@@H](O)[C@@H]2O)O[C@@H](C)[C@H]1O [TELAVANCIN] | 0.15 µM | 4 µM | 0.3 µM | 0.3 µM |  |  |  |  |  |  |  |  |  |  |  |  |  | 
CCCC[N+](C)(C)CCCNC(=O)[C@H]1NC(=O)[C@H]2NC(=O)[C@H](NC(=O)[C@@H]3NC(=O)[C@H](CC(N)=O)NC(=O)[C@H](NC(=O)[C@@H](CC(C)C)NC)[C@H](O)c4ccc(c(Cl)c4)Oc4cc3cc(c4O[C@@H]3O[C@H](CO)[C@@H](O)[C@H](O)[C@H]3O[C@H]3C[C@](C)(N)[C@H](O)[C@H](C)O3)Oc3ccc(cc3Cl)[C@H]2O)c2ccc(O)c(c2)-c2c(O)cc(O)cc21 |  |  |  |  |  | inactive | > 100 µM |  | 1.14 µM | 0.37 µM |  |  | inactive | 0.31 µM | 0.6 µM | inactive | inactive | inactive
CCCCCCCCCCCCCC[N+](C)(C)CCCNC(C)=O |  |  |  |  |  | inactive |  |  |  |  |  |  | inactive |  |  | inactive |  | 
CCCCCCCCCCCCCCNCCCNC(=O)[C@H]1NC(=O)[C@H]2NC(=O)[C@H](NC(=O)[C@@H]3NC(=O)[C@H](CC(N)=O)NC(=O)[C@H](NC(=O)[C@@H](CC(C)C)NC)[C@H](O)c4ccc(c(Cl)c4)Oc4cc3cc(c4O[C@@H]3O[C@H](CO)[C@@H](O)[C@H](O)[C@H]3O[C@H]3C[C@](C)(N)[C@H](O)[C@H](C)O3)Oc3ccc(cc3Cl)[C@H]2O)c2ccc(O)c(c2)-c2c(O)cc(O)cc21 |  |  |  |  |  | inactive | 5 µM |  | 1 µM | 0.55 µM |  |  | inactive | 0.4 µM | 0.61 µM | inactive |  | 
CCCCCCCCCC[N+](C)(C)CCCNC(=O)[C@H]1NC(=O)[C@H]2NC(=O)[C@H](NC(=O)[C@@H]3NC(=O)[C@H](CC(N)=O)NC(=O)[C@H](NC(=O)[C@@H](CC(C)C)NC)[C@H](O)c4ccc(c(Cl)c4)Oc4cc3cc(c4O[C@@H]3O[C@H](CO)[C@@H](O)[C@H](O)[C@H]3O[C@H]3C[C@](C)(N)[C@H](O)[C@H](C)O3)Oc3ccc(cc3Cl)[C@H]2O)c2ccc(O)c(c2)-c2c(O)cc(O)cc21 |  |  |  |  | Active | Active | 3 µM | Dose-dependent effect | 0.3 µM | 0.31 µM | Dose-dependent effect | Dose-dependent effect | Active | 0.2 µM | 0.31 µM |  |  | 
